The EternaBench riboswitch data

System: MS2 coat protein
Test: apparent Kd, MS2 coat protein; higher = weaker binding; RNA-MaP array
Outline: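 Sequenced DNA templates on an Illumina sequencing chip were transcribed into the designed RNAs. These were incubated at room temperature in Tris-HCl pH 7.5 buffer containing KCl, MgCl2, BSA, DTT, tRNA and Tween20 with fluorescently labeled MS2 coat protein at 1.5 nM to 3 μM, with or without input ligand. Apparent Kd is the median of binding-curve fits per cluster, and designs with fewer than 10 clusters measured were excluded.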

[1] = designed as: ON switch for flavin mononucleotide, no ligand
[2] = ligand present: flavin mononucleotide, designed as: ON switch for flavin mononucleotide
[3] = designed as: OFF switch for flavin mononucleotide, no ligand
[4] = ligand present: flavin mononucleotide, designed as: OFF switch for flavin mononucleotide
[5] = designed as: OFF switch for tryptophan, no ligand
[6] = ligand present: tryptophan, designed as: OFF switch for tryptophan

| Sequence | apparent Kd [1] [nM] | apparent Kd [2] [nM] | apparent Kd [3] [nM] | apparent Kd [4] [nM] | further results |
| --- | --- | --- | --- | --- | --- |
| AAACAUGCGUGAGAGGAUAUGUCAUUAAUAACAUGAGGAUCACCCAUGUUCGAUGAUUGAAAUAAACAGAAGGCUCCGGUCUGUAA | 27 | 18.7 |  |  |  |
| GUGACACAUGAGGAUCACCCAUGUCAGGAUAUAGGUCAGCAAAGUAACCAUGACGAGACUAGAAGGGACGCGUG |  |  | 30.5 | 22.5 |  |
| UGAGUCUAAGGAUAUGCUGCCGACAACAUGAGGAUCACCCAUGUCUUUCGUUGUUCGCCGGCAGAAGGUAGCAAUU |  |  | 561 | 262 |  |
| AAUGGAGUCGAGAAGGCAGCGACCCACUAAACCUGAGGAUAUCGUCUCCGAAAAUGGGUGGGUGUACAUGAGGAUCACCCAUGU |  |  | 95.2 | 122 |  |
| AGAGAGUCAGGAUAUAAAUAUAAAGAGAUAAAGCAAACAAUUUAGAAGGGACAUGAGGAUCACCCAUGUGAUAA |  |  | 13.6 | 12.7 |  |
| AAACAGAGCAGAGGAUAUAUGAUAUGCCGAACAUGAGGAUCACCCAUGUCUUCGCGUAGCGCCCCAUAGAAGGCUGAUAGCAAC | 16.6 | 14 |  |  |  |
| UAAUUCACUAUUCACGGUCCGAUGUUCGAUACCAGAUCAUUUCGAAUCCCUUGGCAGCGAUUAACAUGAGGAUCACCCAUGUAAC |  |  |  |  | apparent Kd (designed as: OFF switch for theophylline, no ligand): 32.2 nM; apparent Kd (ligand present: theophylline, designed as: OFF switch for theophylline): 83.9 nM |
| ACCAUGUGACAGGAUAUGUUUCUCUCAAUAAACACAGAAGGGUCUACAUGAGGAUCACCCAUGUGUAUUCUACC |  |  | 72.6 | 64.3 |  |
| AUAACGACUUCAGGAUAUCUAAUAUGGCCUAUAUGCUGAAAACAUGAGGAUCACCCAUGUCAAGGAGAGAAGGGAAGACAAACA |  |  | 13.3 | 10.2 |  |
| UUGCUAACAGUAGGAUAUUCAAAACAGCGUGAGGAAGAAGGACUAGCGACUUCGUGACAUGAGGAUCACCCAUGUGUAAGGCCA | 12.5 | 9.89 |  |  |  |
| UGUCGAUGAUCCAAGGAUAUAUGGAUGCUGACAUGAGGAUCACCCAUGUCCCGAGAAAUCAUUAAAUAGAAGGUGGGCUAUGGCAA | 45.9 | 21.2 |  |  |  |
| UGGAAUGUGCAAGGAUAUUGGCGGUGUGGAAUAGAAUCACUCGAACAUGAGGAUCACCCAUGUUGCAAGAAGGUGCGGGAACGA |  |  | 38.2 | 33.5 |  |
| GUUGCACAUGAGGAUCACCCAUGUUUGGAUACCAGUCUCUGUAAUGACCCUUGGCAGCCACCAUAGACGCUUGAGUAGAGCCUGA |  |  |  |  | apparent Kd (designed as: ON switch for theophylline, no ligand): 15 nM; apparent Kd (ligand present: theophylline, designed as: ON switch for theophylline): 16 nM |
| AUGUAGUGCGAGAAGGACUCCCUCUUACACAUGAGGAUCACCCAUGUGCCCUCAAGCUAGACCGAGUAGGAUAUCGACCGCGCC |  |  | 60 | 43.6 |  |
| CCAAUGCAAGGAUAUACAAAAGACUCACUAAAUAGAACAAAACAUGAGGAUCACCCAUGUAGAAGGUGCUGAAC |  |  | 12.3 | 13.6 |  |
| AUUACAGACUACGGCGAUACAUGAGGAUCACCCAUGUCGAGUUAGGAUAUGCAACAAUACGGCCUGCAGAAGGAACCAAGAGGG |  |  | 35.1 | 32.3 |  |
| UAUGGACAUGAGGAUCACCCAUGUGGUAGAUGCUUAGGAUAUUAGACAGGAUACAUGUACUAAGAAGGAAGAUGGU | 266 | 102 |  |  |  |
| GAUUUUAGUGAAGGAUAUACAAACAACAUGAGGAUCACCCAUGUCUGGAAUGAUCGCAGGGCCCGGUAGAAGGUCAUCAGAAAG |  |  | 31.1 | 24 |  |
| GUGUUAUAUCCGUAACAUGAGGAUCACCCAUGUGUGAGAUCGAAGGAUAUCUGUCUGAGCUCAAAAGAGAAGGUCGAUACAAUG |  |  | 57.6 | 44.9 |  |
| CCAGCUAAAGGAUAUACUGCCGGUGUUAUGUAAUAAUUGCAACAUGAGGAUCACCCAUGUAGAAGGUAAGUGAA |  |  | 11 | 9.45 |  |
| CUUGUGCUGACGGCCGCCACUUUAUGGGAGUCCUGUUCUGAUUGAUACAUGAGGAUCACCCAUGUAAGGACCGGGUCGUACCAUA |  |  |  |  | apparent Kd [5]: 18 nM; apparent Kd [6]: 22.3 nM |

| Sequence | apparent Kd [1] [nM] | apparent Kd [2] [nM] | apparent Kd [3] [nM] | apparent Kd [4] [nM] | further results |
| --- | --- | --- | --- | --- | --- |
| GUACUGCAGUUAGGAUAUACCGGAGGAUUAUACACCUACUAACAUGAGGAUCACCCAUGUCUCUCGUAGAAGGAACAUAUUAGC | 20.9 | 16.5 |  |  |  |
| GUGCCAAAAGAGGAUAUAUUGACGAUGAUUCGCAUAGAAGGCUUUACAUGAGGAUCACCCAUGUGGGAGUGAUC |  |  | 614 | 184 |  |
| GUAUUGUAAGGAUAUAGUAGGCCAGUACGAAGGCUUGAGCACUAGAAGGUACAUGAGGAUCACCCAUGUGGUGG |  |  | 401 | 146 |  |
| UCGCUAUUGUCGGCCGCCACUACUGCAGGGAAACAAAUAUAACCACAUGAGGAUCACCCAUGUCUUAGGACCGGGACACCCAUCU |  |  |  |  | apparent Kd (designed as: ON switch for tryptophan, no ligand): 98.3 nM; apparent Kd (ligand present: tryptophan, designed as: ON switch for tryptophan): 80.7 nM |
| AACAUGAGGAUCACCCAUGUACACUCAAUUCGGUAUCGCUGCAAGGAUAUUCGCGUUGGAUACAUGAAGAAGGUGCCCGUACCG | 92 | 12.5 |  |  |  |
| CACGCCAUAGGAUAUACAUGAGGAUCACCCAUGUGGUGGUAGCAGCCAUAACGGUACAGUAGAAGGAUGUGCGA |  |  | 274 | 171 |  |
| AUCGCGACCCAGAAGGGAAGUCGGUGAAGCGGUUCAGGAUAUGGGCAGAGGACAUGAGGAUCACCCAUGUGCAUGUAUUCGGCA | 17.2 | 13.7 |  |  |  |
| AUUCGCCGAGGAUAUAAGUCGUUUGACAUGAGGAUCACCCAUGUUGUCAGUGGAAAUCGUUUAGAAGGCGGCCUCC |  |  | 18.9 | 13.4 |  |
| CAGAGUUCCUAAGGAUAUUGCUGGUCCGCAGUUCAAGAAGGUAGGUAUAAAAUGCUUAAACAUGAGGAUCACCCAUGUCAAGCC | 6.75 | 6.08 |  |  |  |
| CGCUAAGAGCGGCACCUCCACAUGAGGAUCACCCAUGUUUGAAGAAGGCCAAUUUACGUAAGACUGGAGGAUAUUCAGGAGAGU | 10.1 | 5.9 |  |  |  |
| AUAAAUAAUUCAGGAUAUUGCGAUCAAACAACAUGAGGAUCACCCAUGUCCGUAAACACAACAAGCAAGAAGGGAAAGAAUCAA | 24.6 | 14.6 |  |  |  |
| AAUAUAAACGUCAGGAUAUUCACGAUAAACAAAUAGAAGAAGGGACAUGAGGAUCACCCAUGUAAACAUGAGUA |  |  | 11.6 | 18.3 |  |
| GUCUAAGGCCAAGGAUAUUGCGUACUUGCGGAUGAUAGUAGAAAACAUGAGGAUCACCCAUGUCACAAGAAGGUGGUCCUGGGA |  |  | 323 | 176 |  |
| GAGGCAACGAUGGAGGAUAUACUAGGUAAUACAUGAGGAUCACCCAUGUGAGAAAGAGAGUACAUGUAGAAGGCCAGAUAUGCGGU | 30.5 | 11.8 |  |  |  |
| CCGAUGAUGAUAGGAUAUCUAGGAGUUAAGACGCCGUCUACAUGAGGAUCACCCAUGUUUCGAUUAGAGAAGGAUCGGGAUUCG | 13.1 | 7.13 |  |  |  |
| GAGCGACUAUGAGAUUGGACAUGAGGAUCACCCAUGUGAGACAGAAGGGCCUUGGCGCCCGUGAGGCAGGAUAUGUACCAAGCA | 27.4 | 19.6 |  |  |  |
| CACAUGUCAGGAUAUAGCGAUACAGUUCGACCACUUACUGCCUAGAAGGGACAUGAGGAUCACCCAUGUAAAAG |  |  | 26.1 | 61.2 |  |
| CAUCCAACACAAGGAUAUUGGACGUUUUUCAGCGCACAUGAGGAUCACCCAUGUACAAGGGAGUACAAGAAGGUGUUUUGGAUC | 27.1 | 9.49 |  |  |  |
| UCGCCAUUGACGGCCGCCACUCAAUGGUCUUCUCUGAACAUAAUUAACAUGAGGAUCACCCAUGUGAGGACCGGGUCGGUUAGAC |  |  |  |  | apparent Kd [5]: 19.5 nM; apparent Kd [6]: 32.3 nM |
| GGGUUAAAGCAGAAGGGUUACGGACAAAAUUAAACAGGAUAUGCCGUAAUACAUGAGGAUCACCCAUGUCAUACGUCAUCAGGG | 18.9 | 16 |  |  |  |
